Assay [1] concerns the target T1, Ephrin type-B receptor 4 (Homo sapiens) (UniProt P54760).
T1 sequence (whole entry): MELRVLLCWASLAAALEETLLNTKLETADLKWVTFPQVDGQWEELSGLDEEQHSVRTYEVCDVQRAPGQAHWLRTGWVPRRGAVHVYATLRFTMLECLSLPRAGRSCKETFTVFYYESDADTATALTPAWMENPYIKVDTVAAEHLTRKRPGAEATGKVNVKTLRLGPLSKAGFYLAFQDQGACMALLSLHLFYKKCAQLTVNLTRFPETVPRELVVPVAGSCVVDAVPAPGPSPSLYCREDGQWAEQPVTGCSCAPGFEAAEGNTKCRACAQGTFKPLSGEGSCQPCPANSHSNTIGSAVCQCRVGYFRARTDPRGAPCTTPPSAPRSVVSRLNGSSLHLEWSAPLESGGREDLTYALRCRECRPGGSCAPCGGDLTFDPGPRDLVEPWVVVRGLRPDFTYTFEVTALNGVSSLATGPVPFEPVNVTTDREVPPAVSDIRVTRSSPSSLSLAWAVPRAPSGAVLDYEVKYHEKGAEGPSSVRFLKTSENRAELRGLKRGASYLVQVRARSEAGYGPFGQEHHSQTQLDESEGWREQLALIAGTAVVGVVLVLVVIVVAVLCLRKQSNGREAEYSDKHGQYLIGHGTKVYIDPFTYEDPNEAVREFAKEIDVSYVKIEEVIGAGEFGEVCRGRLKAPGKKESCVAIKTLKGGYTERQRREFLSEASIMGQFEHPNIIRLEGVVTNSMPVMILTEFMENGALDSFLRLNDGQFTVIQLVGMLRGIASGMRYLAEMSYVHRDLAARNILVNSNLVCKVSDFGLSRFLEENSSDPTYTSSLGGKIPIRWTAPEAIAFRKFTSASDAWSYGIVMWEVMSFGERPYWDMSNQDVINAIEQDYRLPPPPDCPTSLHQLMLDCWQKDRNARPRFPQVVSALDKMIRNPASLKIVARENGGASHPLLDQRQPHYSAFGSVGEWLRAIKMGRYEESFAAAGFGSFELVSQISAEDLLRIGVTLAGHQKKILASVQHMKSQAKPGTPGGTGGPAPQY
In words: Inhibition of human N-terminal GST-fused EPHB4 cytoplasmic domain (577 to 987 (end)residues) expressed in baculovirus expression system at 20 uM measured after 1 hr in presence of peptide substrate and ATP by off-chip mobility shift assay relative to control. The essentials: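 Off-chip mobility shift assay. Product and substrate peptides were separated; activity was taken as P/(P+S). Complete reaction was set as 0% inhibition and enzyme-free background as 100%. Run in triplicate, mean ± SD.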

Assay [2] is described as follows: Antiproliferative activity against human HCC827 Gefitinib-resistant (GR) cells assessed as reduction in cell viability measured after 72 hrs by MTS assay.
Assay [3] can be described thus: Induction of apoptosis in human PC9-OR cells assessed as early apoptotic cells at 20 uM measured after 24 hrs by Annexin V-[…]propidium iodide staining based flow cytometry relative to control. Format: functional. The essentials: (§1)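 Resistant cells were seeded at 500.000 per dish and treated the next day for 24 h at 20 μM. Cells were harvested, washed in PBS, and stained with annexin V-Alexa 488 and PI, then analysed by flow cytometry. Early apoptotic cells were scored as annexin+/PI−, late apoptotic/necrotic cells as annexin+/PI+.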

The nature of assay [4]: Induction of apoptosis in human HCC827 Gefitinib-resistant (GR) cells assessed as late apoptotic/necrotic cells at 20 uM measured after 24 hrs by Annexin V-[…]propidium iodide staining based flow cytometry relative to control. It counts as functional, HCC827 Gefitinib-resistant (GR) cell. The essentials: as §1

Each structure is given as a SMILES string.

On to `O=C(CN1C(=O)/C(=N\NC(=O)c2cc(Br)ccc2O)c2c(Br)cccc21)Nc1ccc([N+](=O)[O-])cc1`, for which the inhibition in assay [1] was found to be 70.8%. The IC50 in assay [2] is 3.52 µM.
Consider `Cc1ccc(NC(=O)CN2C(=O)/C(=N\NC(=O)c3cc(Br)ccc3O)c3ccc(Cl)cc32)cc1`, for which the inhibition in assay [1] was 63%. Also, the IC50 in assay [2] amounted to 5.16 µM.
`Cc1ccc(NC(=O)CN2C(=O)/C(=N\NC(=O)c3cc(Br)ccc3O)c3ccc(Br)cc32)cc1`: in assay [1], the inhibition was found to be 62.5%. Further, the figures for the Activity in assay [3] and in assay [4] were 57.5% and 90.8%, respectively. For the same molecule, the IC50 in assay [2] worked out at 4.34 µM.
As to `Cc1ccc(NC(=O)CN2C(=O)/C(=N\NC(=O)c3cc(Br)ccc3O)c3ccccc32)cc1`, the inhibition in assay [1] is 93.3%. Besides, the figures for the Activity in assay [3] and in assay [4] were 75.5% and 96.2%, respectively. Also, the IC50 in assay [2] is 10.7 µM.

The values above are taken from ChEMBL document CHEMBL6134769, “Discovery of N-substituted-2-oxoindolin benzoylhydrazines as c-MET/SMO modulators in EGFRi-resistant non-small cell lung cancer” (RSC Med Chem, 2025).
